{
  "source": "ChEMBL document CHEMBL1124248",
  "about": "“Preparation and antischistosomal and antitumor activity of hycanthone and some of its congeners. Evidence for the mode of action of hycanthone” (1988)",
  "assay_type_in_all_cases": "functional",
  "key": {"Schistosoma mansoni [1]": {"test_system": "Schistosoma mansoni", "assay": "Incorporation of 2.6 *10e6 M [3H]uridine in hycanthone(HC) resistant Schistosoma mansoni", "in_short": "(§1)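 Adult HC-resistant S. mansoni were treated in vitro, and [3H]uridine incorporation by the worms was measured. Values are % of control. Concentrations are given in M × 10^6.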"}, "Schistosoma mansoni [2]": {"test_system": "Schistosoma mansoni", "assay": "Day 50% survival of worms in culture of HC resistant Schistosoma mansoni at 1.3 *10e6 M", "in_short": "(§2)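 Adult HC-resistant S. mansoni were exposed in vitro and kept in culture. The value is the day by which 50% of worms were dead. Cultures were ended at different times in different experiments. Concentrations are given in M × 10^6.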"}, "Schistosoma mansoni [3]": {"test_system": "Schistosoma mansoni", "assay": "Incorporation of 5.2*10e6M [3H]uridine in hycanthone(HC) resistant Schistosoma mansoni", "in_short": "as §1"}, "Schistosoma mansoni [4]": {"test_system": "Schistosoma mansoni", "assay": "Day 50% survival of worms in culture of HC resistant Schistosoma mansoni at 5.2*10e6M", "in_short": "as §2"}, "Schistosoma mansoni [5]": {"test_system": "Schistosoma mansoni", "assay": "Day 50% survival of worms in culture of HC sensitive Schistosoma mansoni at 1.3 *10e6 M"}, "Schistosoma mansoni [6]": {"test_system": "Schistosoma mansoni", "assay": "Incorporation of 2.6 *10e6 M [3H]uridine in hycanthone(HC) sensitive Schistosoma mansoni"}, "Schistosoma mansoni [7]": {"test_system": "Schistosoma mansoni", "assay": "Incorporation of 1.3 *10e6 M [3H]uridine in hycanthone(HC) sensitive Schistosoma mansoni"}, "Schistosoma mansoni [8]": {"test_system": "Schistosoma mansoni", "assay": "Incorporation of 5.2*10e6M [3H]-uridine in hycanthone(HC) sensitive Schistosoma mansoni"}, "Schistosoma mansoni [9]": {"test_system": "Schistosoma mansoni", "assay": "Incorporation of 1.3 *10e6 M [3H]uridine in hycanthone(HC) resistant Schistosoma mansoni", "in_short": "as §1"}},
  "data": [
    {"molecule": "CN(C)CCNc1ccc(CO)c2sc3ccc(O)cc3c(=O)c12", "values": [
      {"measurement": "Control", "setting": "Schistosoma mansoni [1]", "result": 108, "unit": "%"},
      {"measurement": "Effect", "setting": "Schistosoma mansoni [2]", "result": ">12", "unit": "days"},
      {"measurement": "Control", "setting": "Schistosoma mansoni [3]", "result": 91, "unit": "%"},
      {"measurement": "Effect", "setting": "Schistosoma mansoni [4]", "result": ">12", "unit": "days"},
      {"measurement": "Effect", "setting": "Schistosoma mansoni [5]", "result": 9, "unit": "days"},
      {"measurement": "Control", "setting": "Schistosoma mansoni [6]", "result": 20, "unit": "%"},
      {"measurement": "Control", "setting": "Schistosoma mansoni [7]", "result": 43, "unit": "%"},
      {"measurement": "Control", "setting": "Schistosoma mansoni [8]", "result": 23, "unit": "%"},
      {"measurement": "Control", "setting": "Schistosoma mansoni [9]", "result": 96, "unit": "%"}
    ]}
  ]
}
